Reference: ChEMBL document CHEMBL1138238, “Synthesis and evaluation of 3-aryloxymethyl-1,2-dimethylindole-4,7-diones as mechanism-based inhibitors of NAD(P)H:quinone oxidoreductase 1 (NQO1) activity” (J Med Chem, 2007)

How the values were obtained:
[1] = system: MIA PaCa-2; assay: Cytotoxicity against human MIA PaCa2 cells after 4 hrs by MTT assay; type: functional, cell-based; settings: MIA PaCa-2, 4 h
[2] = system: MIA PaCa-2; assay: Cytotoxicity against human MIA PaCa2 cells after 72 hrs by MTT assay; type: functional, cell-based; settings: MIA PaCa-2, 72 h
[3] = biological target: NAD(P)H dehydrogenase [quinone] 1 (Homo sapiens) (UniProt P15559); assay: Inhibition of human recombinant NQO1 expressed in MIA PaCa2 cells at 10 to 100 nM after 1 hrs; type: cell-based; settings: MIA PaCa-2
Procedure, shortened: (§1)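 MIA PaCa-2 cells (1×10^6, plated the day before) exposed to indolequinone (1 nM–10 μM) in complete medium for 1 h. Cells then washed in PBS, scraped into 50 mM K phosphate pH 7.4 with 250 mM sucrose and 5 μM FAD, and sonicated on ice. NQO1 activity in sonicates measured as 0.2 mM NADH-dependent reduction of 40 μM DCPIP, read at 600 nm for 1 min at 32 °C.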

[4] = biological target: NAD(P)H dehydrogenase [quinone] 1 (Homo sapiens) (UniProt P15559); assay: Inhibition of human recombinant NQO1 expressed in MIA PaCa2 cells at <10 nM after 1 hrs; type: cell-based; settings: MIA PaCa-2; procedure, shortened: as §1
[5] = biological target: NAD(P)H dehydrogenase [quinone] 1 (Homo sapiens) (UniProt P15559); assay: Inhibition of human recombinant NQO1 expressed in MIA PaCa2 cells at 5000 to 10000 nM after 1 hrs; type: cell-based; settings: MIA PaCa-2; procedure, shortened: as §1

Sequence of NAD(P)H dehydrogenase [quinone] 1 (Homo sapiens) (P15559 whole entry): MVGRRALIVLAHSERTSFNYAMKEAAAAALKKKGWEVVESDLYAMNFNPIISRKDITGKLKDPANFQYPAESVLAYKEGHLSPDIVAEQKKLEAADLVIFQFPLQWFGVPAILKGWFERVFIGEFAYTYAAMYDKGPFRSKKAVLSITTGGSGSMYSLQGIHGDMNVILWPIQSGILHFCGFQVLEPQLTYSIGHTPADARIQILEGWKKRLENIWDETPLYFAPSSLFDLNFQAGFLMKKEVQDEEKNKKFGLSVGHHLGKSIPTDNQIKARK

Structure (SMILES) | IC50 [1] [µM] | IC50 [2] [µM] | inhibition [3] [%] | inhibition [4] [%] | inhibition [5] [%]
COC1=CC(=O)c2c(c(COc3c(F)cc(F)cc3F)c(C)n2C)C1=O | 0.427 | 0.086 |  |  | 
COC1=CC(=O)c2c(c(COc3ccccc3[N+](=O)[O-])c(C)n2C)C1=O | 0.345 | 0.104 |  |  | 
Oc1c(F)cc(F)cc1F | 36.4 | 38.1 |  |  | 
COC1=CC(=O)c2c(COc3c(F)cc(F)cc3F)c(C)n(C)c2C1=O | 0.452 | 0.212 | > 90 |  | 
Oc1ccccc1 [PHENOL] | 16.5 | 16 |  |  | 
COC1=CC(=O)c2c(COc3ccc(N)cc3)c(C)n(C)c2C1=O | 0.504 | 0.16 |  |  | 
O=[N+]([O-])c1cccc(O)c1 [3-NITRO-PHENOL] | 7.13 | 13.9 |  |  | 
COC1=CC(=O)c2c(COc3cccnc3)c(C)n(C)c2C1=O | 2.48 | 1.82 |  |  | 
Oc1cccnc1 | 56.5 | 73.1 |  |  | 
O=[N+]([O-])c1ccc(O)cc1 [P-NITROPHENOL] | 11 | 13 |  |  | 
O=[N+]([O-])c1ccc(O)c([N+](=O)[O-])c1 [2,4-DINITROPHENOL] | 15.9 | 22.1 |  |  | 
Nc1ccc(O)cc1 [4-AMINOPHENOL] | 42 | 42.2 |  |  | 
COC1=CC(=O)c2c(c(COc3cccc([N+](=O)[O-])c3)c(C)n2C)C1=O | 0.352 | 0.258 | > 90 |  | 
COC1=CC(=O)c2c(COc3cccc([N+](=O)[O-])c3)c(C)n(C)c2C1=O | 0.351 | 0.257 | > 90 |  | 
COC1=CC(=O)c2c(c(COc3ccccc3)c(C)n2C)C1=O | 1.39 | 0.962 |  |  | 
COC1=CC(=O)c2c(c(COc3ccc([N+](=O)[O-])cc3F)c(C)n2C)C1=O | 4.65 | 3.56 |  |  | 
COC1=CC(=O)c2c(c(COc3ccncc3)c(C)n2C)C1=O | 2.01 | 2.17 |  |  | 
COC1=CC(=O)c2c(c(COc3ccccn3)c(C)n2C)C1=O |  |  |  | > 90 | 
COC1=CC(=O)c2c(c(COc3ccc([N+](=O)[O-])cc3)c(C)n2C)C1=O | 0.629 | 0.508 | > 90 |  | 
COC1=CC(=O)c2c(c(C(C)Oc3ccc([N+](=O)[O-])cc3)c(C)n2C)C1=O (stereo not given) | 1.83 | 1.7 |  |  | 

Structure (SMILES) | IC50 [1] [µM] | IC50 [2] [µM] | inhibition [3] [%] | inhibition [4] [%] | inhibition [5] [%]
O=[N+]([O-])c1ccc(O)c(F)c1 | 14.3 | 19.2 |  |  | 
Oc1ccc(F)cc1 | 12.4 | 13.2 |  |  | 
Oc1ccncc1 | 43.2 | 17.8 |  |  | 
COC1=CC(=O)c2c(COc3ccc(C#N)cc3)c(C)n(C)c2C1=O | 0.463 | 0.192 |  |  | 
COC1=CC(=O)c2c(COc3ccc(F)cc3)c(C)n(C)c2C1=O | 0.905 | 0.493 |  |  | > 90
O=[N+]([O-])c1ccccc1O [NITROPHENOLATE] | 6.08 | 16.4 |  |  | 
Oc1ccc(F)cc1F | 14.8 | 20.8 |  |  | 
COC1=CC(=O)c2c(c(COc3cccnc3)c(C)n2C)C1=O | 0.904 | 0.562 | > 90 |  | 
COC1=CC(=O)c2c(COc3ccc(F)cc3F)c(C)n(C)c2C1=O | 0.255 | 0.075 | > 90 |  | 
COC1=CC(=O)c2c(COc3ccc(C(F)(F)F)cc3)c(C)n(C)c2C1=O | 0.496 | 0.311 |  |  | > 90
COC1=CC(=O)c2c(COc3ccccc3)c(C)n(C)c2C1=O | 4.56 | 0.409 |  |  | 
Oc1ccccn1 | 68.1 | 68.8 |  |  | 
COC1=CC(=O)c2c(COc3ccncc3)c(C)n(C)c2C1=O | 2.56 | 3.27 | > 90 |  | 
Oc1ccc(C(F)(F)F)cc1 | 13.1 | 32.9 |  |  | 
N#Cc1ccc(O)cc1 [4-CYANOPHENOL] | 56.8 | 73.3 |  |  | 
COC1=CC(=O)c2c(COc3ccccn3)c(C)n(C)c2C1=O | 9.58 | 2.39 | > 90 |  | 
COC1=CC(=O)c2c(COc3ccccc3[N+](=O)[O-])c(C)n(C)c2C1=O | 0.363 | 0.178 | > 90 |  | 
COC1=CC(=O)c2c(COc3ccc([N+](=O)[O-])cc3F)c(C)n(C)c2C1=O | 0.529 | 0.417 | > 90 |  | 
COC1=CC(=O)c2c(COc3ccc([N+](=O)[O-])cc3)c(C)n(C)c2C1=O | 0.638 | 0.355 | > 90 |  | 
